Data as given in ChEMBL document CHEMBL1629686, “Substrate selectivity and a novel role in inhibitor discrimination by residue 237 in the KPC-2 beta-lactamase” (Antimicrob Agents Chemother, 2010).
Converted amounts (≈) assume the structure as drawn.

Columns and labels:
Klebsiella pneumoniae [1] = test: Activity of Klebsiella pneumoniae 1534 beta-lactamase KPC-2 T237S mutant by spectrophotometric analysis
Method in brief: (§1)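 Purified KPC-2 variant enzymes (periplasmic lysate from E. coli, preparative isoelectric focusing). Hydrolysis followed by diode-array spectrophotometry in 10 mM PBS, pH 7.4, room temperature. Enzyme at 10 nM with substrate in molar excess for pseudo-first-order conditions. Vmax and Km came from a nonlinear least-squares Michaelis-Menten fit.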

Klebsiella pneumoniae [2] = test: Ratio of Kcat/Km for Klebsiella pneumoniae 1534 beta-lactamase KPC-2 T237S mutant by spectrophotometric analysis; method in brief: as §1
Klebsiella pneumoniae [3] = test: Activity of Klebsiella pneumoniae 1534 beta-lactamase KPC-2 T237A mutant by spectrophotometric analysis; method in brief: as §1
Klebsiella pneumoniae [4] = test: Selectivity index, Ratio of Kcat/Km for Klebsiella pneumoniae 1534 beta-lactamase KPC-2 T237S mutant to ratio of Kcat/Km for Klebsiella pneumoniae 1534 beta-lactamase KPC-2 by spectrophotometric analysis
Method in brief: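 Kinetics used purified enzymes in 10 mM PBS, pH 7.4, room temperature, with 10 nM enzyme and substrate in excess. Km and Vmax came from a Michaelis-Menten fit. kcat/Km of the variant was compared with wild type as ΔΔG = −RT ln of the kcat/Km ratio.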

Klebsiella pneumoniae [5] = test: Antimicrobial activity against Klebsiella pneumoniae 1534 expressing beta-lactamase KPC-2 by agar dilution method; format: functional
Method in brief: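 MICs were determined by LB agar dilution following CLSI criteria, with a Steers replicator. […] Piperacillin-tazobactam was kept at an 8:1 ratio.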

Escherichia coli [6] = test: Antimicrobial activity against Escherichia coli DH10B harboring plasmid pBR322-catI carrying beta-lactamase KPC-2 by agar dilution method; format: functional; details: K-12 DH10B
Method in brief: (§2)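 LB agar dilution MICs followed CLSI criteria, with inocula applied by Steers replicator. […] Piperacillin-tazobactam was tested at an 8:1 ratio. Wild-type and mutant blaKPC-2 were carried on pBC SK(+), or wild type on pBR322-catI, in E. coli DH10B.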

Escherichia coli [7] = test: Antimicrobial activity against Escherichia coli DH10B harboring plasmid pBC SK(+) carrying wild type beta-lactamase KPC-2 by agar dilution method; format: functional; details: K-12 DH10B; method in brief: as §2
Escherichia coli [8] = test: Antimicrobial activity against Escherichia coli DH10B harboring beta-lactamase KPC-2 T237A mutant by agar dilution method; format: functional; details: K-12 DH10B; method in brief: as §2
Escherichia coli [9] = test: Antimicrobial activity against Escherichia coli DH10B harboring beta-lactamase KPC-2 T237G mutant by agar dilution method; format: functional; details: K-12 DH10B; method in brief: as §2
Escherichia coli [10] = test: Antimicrobial activity against Escherichia coli DH10B harboring beta-lactamase KPC-2 T237I mutant by agar dilution method; format: functional; details: K-12 DH10B; method in brief: as §2
Escherichia coli [11] = test: Antimicrobial activity against Escherichia coli DH10B harboring beta-lactamase KPC-2 T237L mutant by agar dilution method; format: functional; details: K-12 DH10B; method in brief: as §2
Escherichia coli [12] = test: Antimicrobial activity against Escherichia coli DH10B harboring beta-lactamase KPC-2 T237M mutant by agar dilution method; format: functional; details: K-12 DH10B; method in brief: as §2
Escherichia coli [13] = test: Antimicrobial activity against Escherichia coli DH10B harboring beta-lactamase KPC-2 T237V mutant by agar dilution method; format: functional; details: K-12 DH10B; method in brief: as §2
Escherichia coli [14] = test: Antimicrobial activity against Escherichia coli DH10B harboring beta-lactamase KPC-2 T237F mutant by agar dilution method; format: functional; details: K-12 DH10B; method in brief: as §2
Escherichia coli [15] = test: Antimicrobial activity against Escherichia coli DH10B harboring beta-lactamase KPC-2 T237W mutant by agar dilution method; format: functional; details: K-12 DH10B; method in brief: as §2
Escherichia coli [16] = test: Antimicrobial activity against Escherichia coli DH10B harboring beta-lactamase KPC-2 T237Y mutant by agar dilution method; format: functional; details: K-12 DH10B; method in brief: as §2
Escherichia coli [17] = test: Antimicrobial activity against Escherichia coli DH10B harboring beta-lactamase KPC-2 T237C mutant by agar dilution method; format: functional; details: K-12 DH10B; method in brief: as §2
Escherichia coli [18] = test: Antimicrobial activity against Escherichia coli DH10B harboring beta-lactamase KPC-2 T237N mutant by agar dilution method; format: functional; details: K-12 DH10B; method in brief: as §2
Escherichia coli [19] = test: Antimicrobial activity against Escherichia coli DH10B harboring beta-lactamase KPC-2 T237P mutant by agar dilution method; format: functional; details: K-12 DH10B; method in brief: as §2
Escherichia coli [20] = test: Antimicrobial activity against Escherichia coli DH10B harboring beta-lactamase KPC-2 T237Q mutant by agar dilution method; format: functional; details: K-12 DH10B; method in brief: as §2
Escherichia coli [21] = test: Antimicrobial activity against Escherichia coli DH10B harboring beta-lactamase KPC-2 T237S mutant by agar dilution method; format: functional; details: K-12 DH10B; method in brief: as §2
Escherichia coli [22] = test: Antimicrobial activity against Escherichia coli DH10B harboring beta-lactamase KPC-2 T237D mutant by agar dilution method; format: functional; details: K-12 DH10B; method in brief: as §2
Escherichia coli [23] = test: Antimicrobial activity against Escherichia coli DH10B harboring beta-lactamase KPC-2 T237E mutant by agar dilution method; format: functional; details: K-12 DH10B; method in brief: as §2
Escherichia coli [24] = test: Antimicrobial activity against Escherichia coli DH10B harboring beta-lactamase KPC-2 T237H mutant by agar dilution method; format: functional; details: K-12 DH10B; method in brief: as §2
Escherichia coli [25] = test: Antimicrobial activity against Escherichia coli DH10B harboring beta-lactamase KPC-2 T237K mutant by agar dilution method; format: functional; details: K-12 DH10B; method in brief: as §2
Escherichia coli [26] = test: Antimicrobial activity against Escherichia coli DH10B harboring beta-lactamase KPC-2 T237R mutant by agar dilution method; format: functional; details: K-12 DH10B; method in brief: as §2
Escherichia coli [27] = test: Antimicrobial activity against Escherichia coli DH10B by agar dilution method; format: functional; details: K-12 DH10B; method in brief: as §2
Escherichia coli [28] = test: Antimicrobial activity against Escherichia coli DH10B harboring plasmid […] by agar dilution method; format: functional; details: K-12 DH10B; method in brief: as §2
Klebsiella pneumoniae [29] = test: Ratio of Kcat/Km for Klebsiella pneumoniae 1534 beta-lactamase KPC-2 T237A mutant by spectrophotometric analysis; method in brief: as §1

Compound	MIC (Klebsiella pneumoniae [5]) [µg/mL]	MIC (Escherichia coli [6]) [µg/mL]	MIC (Escherichia coli [7]) [µg/mL]	MIC (Escherichia coli [8]) [µg/mL]	MIC (Escherichia coli [9]) [µg/mL]	MIC (Escherichia coli [10]) [µg/mL]	MIC (Escherichia coli [11]) [µg/mL]	MIC (Escherichia coli [12]) [µg/mL]	MIC (Escherichia coli [13]) [µg/mL]	MIC (Escherichia coli [14]) [µg/mL]	MIC (Escherichia coli [15]) [µg/mL]	MIC (Escherichia coli [16]) [µg/mL]	MIC (Escherichia coli [17]) [µg/mL]	MIC (Escherichia coli [18]) [µg/mL]	MIC (Escherichia coli [19]) [µg/mL]	MIC (Escherichia coli [20]) [µg/mL]	MIC (Escherichia coli [21]) [µg/mL]	MIC (Escherichia coli [22]) [µg/mL]	MIC (Escherichia coli [23]) [µg/mL]	MIC (Escherichia coli [24]) [µg/mL]	also measured
CO/N=C(\C(=O)N[C@@H]1C(=O)N2C(C(=O)O)=C(COC(C)=O)CS[C@H]12)c1csc(N)n1 [CEFOTAXIME]	16 (≈ 35.1 µM)	8 (≈ 17.6 µM)	2 (≈ 4.39 µM)	0.06 (≈ 0.132 µM)	0.06 (≈ 0.132 µM)	0.06 (≈ 0.132 µM)	0.06 (≈ 0.132 µM)	0.06 (≈ 0.132 µM)	0.06 (≈ 0.132 µM)	0.06 (≈ 0.132 µM)	0.06 (≈ 0.132 µM)	0.06 (≈ 0.132 µM)	0.06 (≈ 0.132 µM)	0.06 (≈ 0.132 µM)	0.06 (≈ 0.132 µM)	0.06 (≈ 0.132 µM)	1 (≈ 2.2 µM)	0.125 (≈ 0.274 µM)	0.06 (≈ 0.132 µM)	0.06 (≈ 0.132 µM)	Km (Klebsiella pneumoniae [1]): 168 µM; kcat (Klebsiella pneumoniae [1]): 43 s⁻¹; kcat/Km (Klebsiella pneumoniae [2]): 260000 M⁻¹ s⁻¹; kcat (Klebsiella pneumoniae [3]): < 0.1 s⁻¹; fold change (FC) (Klebsiella pneumoniae [4]): 2.7; MIC (Escherichia coli [25]): 0.06 µg/mL (≈ 0.132 µM); MIC (Escherichia coli [26]): 0.06 µg/mL (≈ 0.132 µM); MIC (Escherichia coli [27]): 0.06 µg/mL (≈ 0.132 µM); MIC (Escherichia coli [28]): 0.06 µg/mL (≈ 0.132 µM)
C[C@@H](O)[C@H]1C(=O)N2C(C(=O)O)=C(S[C@@H]3CN[C@H](C(=O)N(C)C)C3)[C@H](C)[C@H]12 [MEROPENEM]	4 (≈ 10.4 µM)	2 (≈ 5.22 µM)	0.25 (≈ 0.652 µM)	0.06 (≈ 0.156 µM)	0.06 (≈ 0.156 µM)	0.06 (≈ 0.156 µM)	0.06 (≈ 0.156 µM)	0.06 (≈ 0.156 µM)	0.06 (≈ 0.156 µM)	0.06 (≈ 0.156 µM)	0.06 (≈ 0.156 µM)	0.06 (≈ 0.156 µM)	0.06 (≈ 0.156 µM)	0.06 (≈ 0.156 µM)	0.06 (≈ 0.156 µM)	0.06 (≈ 0.156 µM)	0.5 (≈ 1.3 µM)	0.06 (≈ 0.156 µM)	0.06 (≈ 0.156 µM)	0.06 (≈ 0.156 µM)	MIC (Escherichia coli [25]): 0.06 µg/mL (≈ 0.156 µM); MIC (Escherichia coli [26]): 0.06 µg/mL (≈ 0.156 µM); MIC (Escherichia coli [27]): 0.06 µg/mL (≈ 0.156 µM); MIC (Escherichia coli [28]): 0.06 µg/mL (≈ 0.156 µM)
C[C@@H](O)[C@H]1C(=O)N2C(C(=O)O)=C(SCCNC=N)C[C@H]12 [IMIPENEM ANHYDROUS]	8 (≈ 26.7 µM)	8 (≈ 26.7 µM)	0.5 (≈ 1.67 µM)	–	–	–	–	–	–	–	0.25 (≈ 0.835 µM)	–	–	–	–	–	1 (≈ 3.34 µM)	0.25 (≈ 0.835 µM)	–	–	Km (Klebsiella pneumoniae [1]): 21 µM; kcat (Klebsiella pneumoniae [1]): 21 s⁻¹; kcat/Km (Klebsiella pneumoniae [2]): 1e+06 M⁻¹ s⁻¹; Km (Klebsiella pneumoniae [3]): 31 µM; kcat (Klebsiella pneumoniae [3]): 6.8 s⁻¹; kcat/Km (Klebsiella pneumoniae [29]): 220000 M⁻¹ s⁻¹; fold change (FC) (Klebsiella pneumoniae [4]): 2.7
C[C@@H](O)[C@H]1C(=O)N2C(C(=O)O)=C(S[C@@H]3CN[C@H](CNS(N)(=O)=O)C3)[C@H](C)[C@H]12 [DORIPENEM]	4 (≈ 9.51 µM)	4 (≈ 9.51 µM)	0.25 (≈ 0.595 µM)	0.06 (≈ 0.143 µM)	0.06 (≈ 0.143 µM)	0.06 (≈ 0.143 µM)	0.06 (≈ 0.143 µM)	0.06 (≈ 0.143 µM)	0.06 (≈ 0.143 µM)	0.06 (≈ 0.143 µM)	0.06 (≈ 0.143 µM)	0.06 (≈ 0.143 µM)	0.06 (≈ 0.143 µM)	0.06 (≈ 0.143 µM)	0.06 (≈ 0.143 µM)	0.06 (≈ 0.143 µM)	0.25 (≈ 0.595 µM)	0.06 (≈ 0.143 µM)	0.06 (≈ 0.143 µM)	0.06 (≈ 0.143 µM)	MIC (Escherichia coli [25]): 0.06 µg/mL (≈ 0.143 µM); MIC (Escherichia coli [26]): 0.06 µg/mL (≈ 0.143 µM); MIC (Escherichia coli [27]): 0.06 µg/mL (≈ 0.143 µM); MIC (Escherichia coli [28]): 0.06 µg/mL (≈ 0.143 µM)
C[C@@H](O)[C@H]1C(=O)N2C(C(=O)O)=C(S[C@@H]3CN[C@H](C(=O)Nc4cccc(C(=O)O)c4)C3)[C@H](C)[C@H]12	8 (≈ 16.8 µM)	2 (≈ 4.21 µM)	0.25 (≈ 0.526 µM)	0.06 (≈ 0.126 µM)	0.06 (≈ 0.126 µM)	0.06 (≈ 0.126 µM)	0.06 (≈ 0.126 µM)	0.06 (≈ 0.126 µM)	0.06 (≈ 0.126 µM)	0.06 (≈ 0.126 µM)	0.06 (≈ 0.126 µM)	0.06 (≈ 0.126 µM)	0.06 (≈ 0.126 µM)	0.06 (≈ 0.126 µM)	0.06 (≈ 0.126 µM)	0.06 (≈ 0.126 µM)	0.5 (≈ 1.05 µM)	0.06 (≈ 0.126 µM)	0.06 (≈ 0.126 µM)	0.06 (≈ 0.126 µM)	MIC (Escherichia coli [25]): 0.06 µg/mL (≈ 0.126 µM); MIC (Escherichia coli [26]): 0.06 µg/mL (≈ 0.126 µM); MIC (Escherichia coli [27]): 0.06 µg/mL (≈ 0.126 µM); MIC (Escherichia coli [28]): 0.06 µg/mL (≈ 0.126 µM)
